This is a sample that favours compounds with a hit; in the whole collection about 5.8% have one here.
RBBP9 inhibitor – human RBBP9 hydrolase inhibition; O75884; recombinant RBBP9, FP-Rh probe fluorescence polarization; inhibition, % at 7.94 µM; 0.2% of 220,000 active; AID 1515;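 active = inhibition above the campaign mean of all tested compounds plus 3 SD, cut at about 14% in these data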
Target sequence (O75884 whole entry, looked up): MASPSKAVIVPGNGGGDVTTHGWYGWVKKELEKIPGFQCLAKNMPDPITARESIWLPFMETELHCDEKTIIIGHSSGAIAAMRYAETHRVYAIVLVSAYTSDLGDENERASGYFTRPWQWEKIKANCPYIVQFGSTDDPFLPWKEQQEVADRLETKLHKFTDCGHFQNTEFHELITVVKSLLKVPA
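System: RBBP9 protein | Quantity: 2.5 µM RBBP9 dispensing solution, before mixing | Reagent: FP-Rh probe, 375 nM dispensing solution | Timing: Enzyme-compound preincubation 30 min, then probe labeling 45 min, 25 °C | Measured by: Fluorescence polarization | Read-out: % inhibition | Replication: One well per compound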
Cl transport mod – KCC2 (human) Cl- transport modulation. B-score of Tl+ flux slope (higher = more flux/activation; lower = inhibition) at 10 µM. KCC2 cells, thallium flux FluoZin-2 fluorescence. AID 1456. 2.2% of 190,000 active. Q9H2X9;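 active = thallium flux slope and its plate-corrected score both differing from the plate sample mean at a set confidence after two filtering rounds, in either direction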;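 also: slope of fluorescence scaled to starting intensity during 10 to 20 s after thallium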
NCF1 inh – inhibitors of human p47phox binding; P14598; p47phox/p22phox peptide binding, fluorescence polarization, 2 h; inhibition, % at 24.7 µM; 0.53% of 220,000 active;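 active = inhibition above about 30%, limit read from the data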
14-3-3 Bad inh – disrupts binding of bovine 14-3-3 zeta to phospho-Bad peptide; 0.71% of 220,000 active; inhibition, % at 21.7 µM; TR-FRET 14-3-3zeta/Dy647-pBad peptide displacement, 1 h; AID 781;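 active = inhibition above about 70%, limit read from the data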
Target sequence (P63103 whole entry, looked up): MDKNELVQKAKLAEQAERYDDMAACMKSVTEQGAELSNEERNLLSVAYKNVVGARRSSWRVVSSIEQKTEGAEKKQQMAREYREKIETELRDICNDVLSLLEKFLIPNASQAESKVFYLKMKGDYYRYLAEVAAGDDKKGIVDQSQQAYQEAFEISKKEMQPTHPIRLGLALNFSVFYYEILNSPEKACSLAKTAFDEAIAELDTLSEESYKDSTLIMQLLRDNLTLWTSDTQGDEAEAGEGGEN
ROMK primary – modulates human ROMK potassium channel activity. P48048. Tet-inducible ROMK, thallium flux fluorescence; actives lie on both sides. B-score at 10 µM. 2% of 130,000 active. AID 1918;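 active = signal ratio slope over the read window, or its plate-corrected B-score, at least 3 SD from the plate mean, either direction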;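 also: B-score of the F/F0 ratio slope over 7 to 12 s after thallium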
WT yeast gro inh – growth inhibition of WT yeast, mitochondrial fusion screen. mitochondrial fusion phenotypic screen, WT strain. inhibition, % at 10 µM. 2.1% of 190,000 active. AID 1362; in the data active = inhibition above about 58%; tested in S. cerevisiae
KCC2 sec1 – confirmation of human KCC2 transport modulators; HEK293-KCC2, thallium flux, FluoZin2 fluorescence; active compounds read high; 15% of 3,700 active; normalised thallium flux (F/F0 slope) at 10 µM; AID 1713; shares compounds with Cl transport mod;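 active = thallium flux slope above the same plate's solvent-only control mean plus 3 SD; inconclusive = the two replicate wells disagree; inactive = no significant difference from solvent-only control wells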
KCC2 bumet counter – thallium flux despite bumetanide block in KCC2 cells, secondary assay 3; 49% of 3,700 active; HEK293-KCC2 + bumetanide/ouabain, thallium flux FluoZin2; active compounds read high; shares compounds with Cl transport mod; normalized thallium flux at 10 µM;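 active = thallium entry rate above the same plate's blocked-transporter control wells by more than 3 SD; inconclusive = the two repeat wells disagree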;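 also: raw slope of fluorescence over initial fluorescence between 10 and 20 s after thallium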
KCC2 secondary2 – confirmation of human KCC2 transport modulators | shares compounds with Cl transport mod | HEK293-KCC2, thallium flux FluoZin2 fluorescence; actives lie on both sides; F/F0 rise rate, 10–20 s post-thallium | normalized thallium flux at 10 µM | 23% of 3,700 active | AID 1715;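 active = thallium flux slope more than 3 SD above or below the plate's solvent-only control mean, mostly below; inconclusive = the two repeat wells disagreed; inactive = no significant shift from solvent-only controls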
HEK counter1 – parental HEK flux effect, counter-screen | shares compounds with Cl transport mod | HEK293 parental cells, thallium flux FluoZin2, ouabain; baseline-ratio fluorescence slope, 10–20 s after thallium | thallium flux rate (normalised fluorescence) at 10 µM | 46% of 3,700 active;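 active = thallium flux rate significantly above the same plate's solvent-only control wells, beyond their mean plus 3 SD; inconclusive = the two replicate wells gave conflicting results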
KCC2 ouabain – confirmation of human KCC2 modulators with ouabain; shares compounds with Cl transport mod; HEK293-KCC2, thallium flux FluoZin2 fluorescence; bidirectional: low = inhibitor, high = activator; raw Tl+ flux slope (below DMSO = inhibition, above = activation) at 10 µM; 48% of 3,700 active; AID 1717;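 active = thallium flux slope beyond 3 SD from same-plate DMSO control mean in most replicates, usually higher, sometimes lower; inconclusive = repeat tests gave conflicting results; inactive = no significant difference from controls in most replicates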;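 also: slope of initial-normalized fluorescence between seconds 10 and 20 after thallium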
HEK293 Tl flux2 – acts in parental HEK cells, second KCC2 counter-screen. shares compounds with Cl transport mod. HEK293 parental, thallium flux FluoZin-2 fluorescence slope. thallium flux slope at 10 µM. 33% of 3,700 active. AID 1718;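 active = thallium flux slope above the same plate's solvent-control mean plus 3 SD in both duplicate wells; inconclusive = duplicate wells that disagreed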;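 also: run without ouabain in cells lacking the KCC2 cotransporter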
Numbers stand for hits; n = inactive; u = inconclusive; x = no result shown.

SMILES	RBBP9 inhibitor	Cl transport mod	NCF1 inh	14-3-3 Bad inh	ROMK primary	WT yeast gro inh	KCC2 sec1	KCC2 bumet counter	KCC2 secondary2	HEK counter1	KCC2 ouabain	HEK293 Tl flux2
CN(CC(=O)NCc1ccc(Cl)cc1)S(=O)(=O)c1cccc2cccnc12	n	x	n	n	x	n	x	x	x	x	x	x
CCc1cc(-c2n[nH]c(=S)n2-c2cccc(C)c2)cs1	n	43	n	n	n	61	0.012	0.11	n	0.02	0.047	n
C[C@@H](C[C@@H](O)[C@H](O)C(C)(C)O)[C@@H]1CC[C@]2(C)C3=CC[C@H]4C(C)(C)C(=O)CC[C@]4(C)[C@H]3CC[C@@]12C	n	4.77	n	n	n	60.3	n	0.0307	n	n	u	n
CC(=O)c1c(C)[nH]c(C(=O)Nc2cc(C)cc(C)c2)c1C	n	n	n	n	n	n	x	x	x	x	x	x
O=C(NC(=S)Nc1ccccn1)c1cncc(Br)c1	n	6.2	n	n	n	n	n	0.017	n	0.015	u	0.014
COCCNC(=S)N/N=C(\C)c1ccc(Cl)s1	n	32	n	n	x	x	0.014	0.06	n	0.02	0.039	0.012
CC1=C(C(=O)OCc2ccccc2)C(c2ccsc2)C(C#N)=C(N)O1 (stereo unspecified)	n	n	n	n	n	n	x	x	x	x	x	x
CC(=O)NC(CC(=O)N(C)Cc1cccc(Cl)c1Cl)c1ccccc1 (stereo unspecified)	n	n	n	n	n	n	x	x	x	x	x	x
CCOC(=O)c1cc(C(=O)OCC)c(=O)[nH]c1N1CCCCC1	n	n	n	n	n	n	x	x	x	x	x	x
COc1cc(-c2nnc(SCC(=O)NC3CCS(=O)(=O)C3)o2)cc(OC)c1OC (stereo unspecified)	n	n	n	n	n	n	x	x	x	x	x	x
Cc1ccc(OCC(=O)NNC(=S)NC(=O)C(C)(C)C)c(Br)c1	n	50	n	n	n	84	0.025	0.098	u	0.068	0.065	0.024
Cc1cccc(CSC(Nc2ccc(F)cc2)=C(C#N)C#N)c1	n	-5.01	n	n	n	80.2	n	n	n	0.00565	0.0588	n
Cn1c(SCC(=O)Nc2nccs2)nnc1-c1ccncc1	n	n	n	n	x	n	x	x	x	x	x	x
CCC(=O)N1CCN(c2ccccc2NC(=O)COc2ccccc2Cl)CC1	n	x	n	n	x	n	n	u	n	u	n	n
CCC(=O)Nc1ccc2c(c1)C(=O)c1ccccc1C2=O	n	n	n	n	n	n	x	x	x	x	x	x
CCCCCCn1c(-c2cccs2)n[nH]c1=S	n	46	n	n	n	n	n	0.084	0.068	0.063	0.067	0.057
Cc1cccc(C(=O)Nc2nnc(-c3cccnc3)o2)c1	n	4.65	n	n	n	n	n	0.00934	n	0.00991	n	u
O=C(Nc1cccnc1)c1cc(-c2cccs2)on1	n	n	n	n	n	n	x	x	x	x	x	x
Nc1c(C(=O)c2ccccc2)sc2nsc(SCCN3CCCC3)c12	n	4.19	n	n	x	x	0.00598	n	n	n	0.0143	n
C/C=C\C(=O)Nc1cccc(C2=NOC3(C2)C[C@@H](C(N)=O)N(C(=O)c2ccc(OC)cc2)C3)c1 (stereo partly specified)	x	n	n	n	x	x	x	x	x	x	x	x
COc1cccc(C(=O)Nc2nnc(-c3ccc(Cl)cc3)o2)c1	x	45.6	n	n	x	n	u	0.111	0.0945	0.0954	0.101	0.0893
Cc1ccc(/C=N/NC(=O)c2ccoc2C)s1	n	n	n	n	x	n	x	x	x	x	x	x
O=C(N/N=C/c1sc2ccccc2c1O)c1ccccc1	n	n	n	n	x	n	x	x	x	x	x	x
Cc1ccc(C2=CSC3=NNC4(CCCCC4)NN23)cc1	n	-4.39	n	n	n	n	n	0.00577	0.0236	n	u	n
CCOc1ccc2nc(NC(=O)CSc3nc4c(c(=O)n(C)c(=O)n4C)n3C(C)C)sc2c1	n	n	n	n	x	n	x	x	x	x	x	x
SMILES	RBBP9 inhibitor	Cl transport mod	NCF1 inh	14-3-3 Bad inh	ROMK primary	WT yeast gro inh	KCC2 sec1	KCC2 bumet counter	KCC2 secondary2	HEK counter1	KCC2 ouabain	HEK293 Tl flux2
O=c1cc(CSc2nnc(Nc3ccccc3)s2)nc2sccn12	n	n	n	n	n	n	x	x	x	x	x	x
COc1ccc2nc(-c3ccco3)c(-c3ccco3)nc2c1	n	n	n	n	n	n	x	x	x	x	x	x
CC(NC(=O)c1cccs1)c1n[nH]c(=S)n1C (stereo unspecified)	n	n	n	n	n	n	x	x	x	x	x	x
Cc1ccc2nc(-c3ccccc3)c(CN3CCSCC3)n2c1	n	n	n	n	n	n	x	x	x	x	x	x
CCOC(=O)Cc1cc(=O)c2cc(C)ccc2[nH]1	n	n	n	n	x	x	x	x	x	x	x	x
CCOC(=O)/C(C#N)=C/c1ccc(OC)c(OC)c1	n	n	n	n	n	n	x	x	x	x	x	x
O=C(COC(=O)c1ccc2ncsc2c1)NC(=O)c1ccccc1	n	n	n	n	n	n	x	x	x	x	x	x
CC1CC(C)CN(c2nc3c(c(=O)[nH]c(=O)n3C)n2CCSc2nc3ccccc3o2)C1 (stereo unspecified)	x	x	x	x	x	n	x	x	x	x	x	x
O=C(Nc1ccccc1N1CCCCC1)c1ncoc1-c1ccc(F)cc1	n	2.1	n	n	x	n	n	n	n	n	n	n
C=CCNC(=O)/C(C#N)=C/c1cc(Br)ccc1OC	n	n	n	n	n	n	x	x	x	x	x	x
CN(Cc1ccccc1)C(=S)NC(=O)c1ccccc1	n	65	n	n	n	n	0.056	0.16	0.07	0.085	0.13	0.036
COc1ccc(O)c(C(=O)CC(=O)c2ccccc2C)c1	n	29	n	n	n	n	n	0.025	u	0.018	0.031	0.022
N=C1SC(c2ccccc2)C(=O)N1c1ncc(Cc2ccccc2Cl)s1 (stereo unspecified)	n	5.8	n	n	n	n	n	0.02	n	0.016	u	0.02
COc1ccc(OCC(=O)NC(=S)Nc2ccc3c4c(cccc24)CC3)cc1	n	29	n	n	n	n	n	0.079	n	0.031	0.036	0.014
Cc1ccc(C(C)C)c(OCCCNCc2cccnc2)c1	n	n	n	n	n	n	x	x	x	x	x	x
Cc1nnsc1C(=O)NNC(=O)c1ccc(C(F)(F)F)cc1	n	n	n	n	x	x	x	x	x	x	x	x
COC(=O)Cn1c(C)c(C#N)c2ccccc21	n	n	n	n	x	n	x	x	x	x	x	x
O=C(CSc1nnnn1-c1ccccc1)Nc1ncc(Cc2ccccc2Cl)s1	n	n	n	n	n	n	x	x	x	x	x	x

Bioassay records (PubChem)
